Most compounds without a hit are left out; they make up all but 2.5% or so of the library.
Fh CTSL1 inh – Fasciola hepatica cathepsin L1 inhibitors, primary screen, counter-screen for PFM18AAP inhibitor project, biochemical, QFRET, fluorogenic peptide substrate; recombinant F. hepatica cathepsin L1, Z-Leu-Arg-MCA fluorescence; inhibition, % at 5.96 µM; actives 0.49% (n = 300,000); AID 1906, 2009;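 active means inhibition above the mean of all tested compounds plus 3 SD, set per screening campaign, cut at about 17% in these data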;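 further: 0% = plate median of test compound wells and 100% = 1 µM Z-Phe-Ala-diazomethylketone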
PRMT1 inh – PRMT1 methyltransferase inhibitors, primary screen, biochemical, fluorescence polarization; Protein arginine N-methyltransferase 1 (Homo sapiens), Q99873; recombinant PRMT1, activity-based probe fluorescence polarization; inhibition, % at 2.79 µM; actives 1.3% (n = 370,000);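 active means inhibition above about 21% made by adding two undisclosed values, limit read from the data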
GSTO1 inh – inhibitors of recombinant GSTO1, primary screen, counter-screen for RBBP9 inhibitor project, biochemical, fluorescence polarization. Glutathione S-transferase omega-1 (Homo sapiens), P78417. activity-based probe fluorescence polarization. inhibition, % at 5.96 µM. actives 1.1% (n = 300,000). AID 1974, 2009;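 active means inhibition above the campaign mean inhibition plus 3 SD, cut at about 35% in these data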;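 further: 0% = GSTO1-1 with DMSO and 100% = wells lacking GSTO1-1 enzyme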
PAD4 FP inh – human PAD4 inhibitors, primary screen, biochemical, fluorescence polarization, 1536-well format. inhibition, % at 6.36 µM. recombinant PAD4, RCA probe fluorescence polarization. actives 0.41% (n = 330,000). AID 485272, 2010. Protein-arginine deiminase type-4 (Homo sapiens), Q9UM07;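 active means percent inhibition above a cutoff equal to the mean of all tested compounds plus 3 SD, cut at about 15% in these data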;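 further: 0% = PAD4 with RCA probe and DMSO and 100% = probe without PAD4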
Target sequence (Q9UM07 whole entry, looked up): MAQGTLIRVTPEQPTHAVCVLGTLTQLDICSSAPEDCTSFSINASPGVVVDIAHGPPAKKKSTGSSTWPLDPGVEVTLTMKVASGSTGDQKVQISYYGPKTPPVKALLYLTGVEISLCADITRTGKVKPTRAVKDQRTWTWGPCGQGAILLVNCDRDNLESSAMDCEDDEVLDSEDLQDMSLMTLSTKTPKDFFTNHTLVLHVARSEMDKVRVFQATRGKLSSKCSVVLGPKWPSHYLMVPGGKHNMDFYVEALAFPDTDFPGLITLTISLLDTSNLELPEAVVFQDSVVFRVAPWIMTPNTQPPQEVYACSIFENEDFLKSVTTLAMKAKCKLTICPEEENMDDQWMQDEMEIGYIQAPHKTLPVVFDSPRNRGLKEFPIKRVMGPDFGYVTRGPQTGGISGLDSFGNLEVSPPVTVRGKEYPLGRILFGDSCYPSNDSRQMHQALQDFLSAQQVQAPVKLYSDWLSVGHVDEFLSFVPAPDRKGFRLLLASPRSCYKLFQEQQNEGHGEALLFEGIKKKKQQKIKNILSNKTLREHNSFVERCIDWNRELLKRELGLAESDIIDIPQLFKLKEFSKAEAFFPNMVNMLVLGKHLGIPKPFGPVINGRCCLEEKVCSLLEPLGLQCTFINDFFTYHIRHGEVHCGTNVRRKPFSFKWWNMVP
TDP2 absorb – human TDP2 enzyme inhibitors, primary screen, biochemical, epi absorbance, recombinant enzyme; Tyrosyl-DNA phosphodiesterase 2 (Homo sapiens), O95551; T5PNP hydrolysis, p-nitrophenol absorbance 415 nm; inhibition, % at 12.8 µM; actives 0.34% (n = 370,000);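 active means inhibition above the mean of all tested compounds plus 3 SD, set per campaign, cut at about 25% in these data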;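 further: 0% = DMSO with enzyme and 100% = buffer with substrate but no TDP2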
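test system = human TDP2 enzyme | input = TDP2 enzyme at 120 nM final | medium = 50 mM Tris-HCl pH 7.5 with Mg2+, KCl, DTT, BSA | also added = T5PNP substrate, 5 mM | times = 2 h at 37 °C | technique = epi absorbance | benchmarks = high control without enzyme, low control DMSO plus TDP2 | replication = each compound tested once, singlicate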
PRMT1 confirm – PRMT1 methyltransferase inhibitors, confirmation, biochemical, fluorescence polarization, triplicate; shares compounds with PRMT1 inh; recombinant His-PRMT1, activity-based probe fluorescence polarization; inhibition, % at 2.79 µM; actives 42% (n = 3,300);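 active means mean inhibition across replicates above the hit cutoff derived for the earlier primary screen, cut at about 22% in these data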
An asterisk follows results filed as active; . = not tested or not shown; ! = not active in a repeat.

SMILES	Fh CTSL1 inh	PRMT1 inh	GSTO1 inh	PAD4 FP inh	TDP2 absorb	PRMT1 confirm
CCN(c1ccc(NS(=O)(=O)c2cc(Cl)ccc2Cl)cc1)C(C)C	3	32*	2	-1	-16	12
COc1ccc(-n2c(SCC(=O)Nc3cc(C)c(NC(=O)c4ccccc4)cc3OC)nnc2-c2ccccc2F)cc1	.	5	.	.	-9	.
CCC(=O)Nc1ccc(C(=O)OCc2ccccc2)cc1	-1	1	2	-5	4	.
Cc1cc(C)nc(Nc2ccc(N3CCOCC3)cc2)n1	1	0	-1	-7	-1	.
CC(=O)n1cc(CO)c2ccccc21	-4	-7	7	0	5	.
C=CCN1[C@H](Cc2ccccc2)COc2cc(N3CCSCC3)ccc2S1(=O)=O	.	0	.	.	-2	.
Cn1c(NC(=O)c2ccccc2)nc(Cc2ccccc2)c1-c1ccccc1	.	-5	.	.	-5	.
Cn1c(SCc2ccc(C(C)(C)C)cc2)nnc1-c1ccco1	.	1	.	.	1	.
Nc1nc(-c2cc(O)ccc2[N+](=O)[O-])cc(-c2ccccc2)c1[N+](=O)[O-]	.	27*	.	.	0	18
COc1ccc(OC)c(NC(=O)Nc2ccccc2C)c1	-1	-2	9	1	0	.
COc1ccc(-c2cccc3[nH]c4c(c23)CCN2C(=O)[C@H]3[C@H](C)ON(C)[C@H]3C[C@@H]42)cc1	.	-5	.	.	-8	.
C[C@@H]1COc2cc(Br)ccc2S(=O)(=O)N1Cc1cn(CCC2OCCO2)nn1	.	-1	.	.	9	.
CN(Cc1ccccc1)S(=O)(=O)c1cccc(C(=O)OCC2CCCCC2)c1	.	3	.	.	-4	.
COc1cc(O)c2c(c1)OC(c1ccc(O)cc1)CC2=O (centres undefined)	3	-4	4	0	6	.
CCSc1nc(-c2ccco2)ccc1C#N	2	31*	2	-3	-14	18
CCN(CC)S(=O)(=O)c1cccc(-c2n[nH]c(=S)n2/N=C/c2ccc(Br)cc2)c1	1	46*	3	5	-2	33*
Nc1ccccc1C(=O)NCCCN1CCOCC1	-2	-5	3	-2	-27	.
Nc1nc(O)c(N=Nc2ccc(S(N)(=O)=O)cc2)c(=O)[nH]1	.	5	.	.	-9	.
O=c1c2ccccc2n(Cc2ccno2)n1[C@@H](Cc1ccccc1)Cn1cc(C2CCCC2)nn1	.	-2	.	.	0	.
N#CC1=C2SCN(Cc3ccco3)CN2C(=O)CC1c1ccc(Cl)cc1 (centres undefined)	-1	32*	1	-3	2	13
O=[N+]([O-])c1cc2ccccc2c(O)c1O	.	13	.	.	9	.
O=C1CSC(=NC(=O)c2ccccc2)N1	0	78*	-4	-5	2	15
NC(=O)C1CCN(C(=S)c2ccc(-c3ccc(Br)cc3)o2)CC1	5	46*	7	-11	-5	60*
C#CCNC(=O)c1cc(-c2ccccc2)sc1N	.	27*	.	.	-12	-3
CSc1ccc(C(=S)N2CCN(Cc3ccccc3)CC2)cc1	0	32*	-4	-2	-3	38*
SMILES	Fh CTSL1 inh	PRMT1 inh	GSTO1 inh	PAD4 FP inh	TDP2 absorb	PRMT1 confirm
CC(C)CN1C(=O)[C@]2(CC(=O)N(C)C2c2ccccc2)c2cc(-n3cc(C4=CCCCC4)nn3)ccc21 (some centres undefined)	.	0	.	.	4	.
COc1ccc(CCNC(=O)C(=O)NCC2OCCN2S(=O)(=O)c2ccc(OC)cc2)cc1 (centres undefined)	5	30*	0	5	1	0
O=C(COc1ccccc1C(=O)NCc1ccccc1)Nc1ccccc1	.	4	.	-3	-3	.
O=c1c2c(-c3ccco3)csc2nc(SCc2cn3cccnc3n2)n1-c1ccccc1	6	37*	-4	-12	0	1
CC(=NNC(=S)N1CC2CCC(CC2)C1)c1ccccn1	.	37*	.	.	1	-3
CC1=CC(C)(C)Nc2ccc(OC(=O)C(Cc3ccccc3)N3C(=O)c4ccccc4C3=O)cc21 (centres undefined)	-8	1	-1	-4	-4	.
Cc1csc(NC(=O)c2ccc(COc3ccccc3F)o2)n1	.	4	.	.	-1	.
O=C(CCNc1ccc(Cc2ccncc2)cc1)c1cccc([N+](=O)[O-])c1	3	32*	6	-3	4	31*
S=C(CN1CCCC1=S)N1CCOCC1	1	-3	7	2	21	.
O=c1oc2cc(O)ccc2s1	-2	86*	53*	-3	-3	33*
CCCCCCC(=O)N(O)C1CC(=O)N(c2ccc(Cl)cc2)C1=O (centres undefined)	-5	51*	-7	-3	-5	84*
NC(=Nc1cccc(F)c1)NC(=O)OCc1ccccc1	.	3	.	.	-1	.
CNC(=O)C1C(=S)NC(N)=C(C#N)C1c1ccccc1 (centres undefined)	7	61*	11	-5	12	12
Cc1cc(NC(=O)CSc2nc3[nH]c(=O)cc(O)c3s2)ccc1Br	.	8	.	.	11	.
CCOC(=O)c1ccc(NC(=S)N2CCN(C)CC2)cc1	2	2	6	-3	1	.
Cc1ccc(S(=O)(=O)Nc2nc3ccccc3nc2NCc2ccco2)cc1	-1	33*	3	9	7	9
CN(C)CCC(=O)c1ccc2c(c1)OCO2	6	36*	-7	-3	9	18
Cc1c(N)c(C(C)(C)C)cc(C(C)(C)C)c1[N+](=O)[O-]	2	-3	6	0	2	.
O=C(Nc1cccc2ccccc12)c1ccc([N+](=O)[O-])s1	3	1	32	3	8	.
CC[C@@H](CCCCCCCn1ccc2ccccc21)CCC(=O)N(c1ccccc1)c1ccccc1	.	4	.	.	2	.
C=CCn1c(COc2ccc(C)cc2)nnc1SCC(=O)Nc1ccc(Oc2ccccc2)cc1	.	1	.	.	1	.
